Data from publication PMC3003407 (The Journal of Biological Chemistry, 2010).

Columns and labels:
[1] = biological target: human plasma fibronectin (human); test: ELISA
[2] = biological target: FN (Homo sapiens, UniProt P02751); test: Competition of 0.3 nM b-FUD binding to adsorbed FN; conditions: 1000 nM competitor
Outline: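 Wells coated overnight at 4 °C with 10 μg/ml (40 nM) FN, then blocked with 5% BSA in TBST. 0.3 nM biotinylated FUD was added together with competitor in TBST plus 0.1% BSA for 2 h. Detection used alkaline phosphatase–streptavidin (1:20,000, 1 h), 4-nitrophenyl phosphate (1 mg/ml, TBS pH 9.0) and A405. Triplicates, background-subtracted, expressed relative to b-FUD alone.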

[3] = biological target: recombinant human N-terminal 70-kDa fibrin- and gelatin-binding fragment of fibronectin (N-9FNI, residues 32-608) (human) (UniProt P02751); test: ITC

Substance: FUD i29/30 (single alanine inserted between Ile-29 and Asp-30) (domain or fragment)
- percent competition at 10 μM [1]: 20%

Substance: N-^5FNI: Recombinant FN fibrin-binding fragment, residues 32–290
- competition with b-FUD for binding to FN [2]: minor degree

Substance: functional upstream domain (FUD) of Streptococcus pyogenes F1 adhesin, recombinant, 56 residues with tails (domain or fragment)
- Kd [3]: 5.2 nM
